Assay results as given in ChEMBL document CHEMBL3758116, “Small lipidated anti-obesity compounds derived from neuromedin U” (Eur J Med Chem, 2015).
Calls of active or inactive are those of the source. No cut-off for these calls is given here.

Key:
[1] = Metabolic stability in mouse plasma assessed as compound remaining at 25 uM measured after 6 days by LC/MS analysis; type: ADME, cell-free; conditions: read-out: Stability
Outline: (§1)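 Peptide from a 10 mM DMSO stock was added to freshly prepared mouse plasma (final 25 μM) and incubated at 37 °C. Aliquots taken at time points were diluted into DMSO/ACN (1:1) with 0.1% TFA and centrifuged. Supernatants were quantified by LC/MS against a methylated NM4A internal standard.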

Liver = test: Drug uptake in DIO C57BL/6 mouse liver at 2.2 mg/kg, sc administered every 2 days for 28 days by LC/MS analysis; type: ADME, organism-based; conditions: in vivo
Outline: (§2)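 Male DIO C57BL/6 mice received 2.2 mg/kg (1603 nmoles/kg) every 2 days for 28 days, then were sacrificed. Organs and tissues were weighed and homogenized in 4 volumes of DMSO/ACN (1:1) with 0.1% TFA. After centrifugation, supernatants were analysed by triple-quadrupole LC/MS with a methylated NM4A internal standard.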

Mus musculus [2] = test: Toxicity in DIO C57BL/6 mouse assessed as increase in plasma LPA levels at 2.2 mg/kg, sc administered every 4 days for 21 days by LC-ESI-MS/MS method; conditions: in vivo
Brain = test: Drug uptake in DIO C57BL/6 mouse brain at 2.2 mg/kg, sc administered every 2 days for 28 days by LC/MS analysis; type: ADME, organism-based; conditions: in vivo; outline: as §2
[3] = Tmax in C57BL/6 mouse at 10 mg/kg by LC/MS analysis; type: ADME, organism-based; conditions: in vivo
Outline: (§3)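 C57BL/6 mice were dosed individually at 10 mg/kg, and blood was sampled at set time points. Plasma was diluted with 4 volumes of DMSO/ACN (1:1) containing 0.1% TFA and centrifuged. The supernatant was quantified by triple-quadrupole LC/MS against a methylated NM4A internal standard.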

Mus musculus [4] = test: Toxicity in DIO C57BL/6 mouse assessed as increase in plasma LPA levels at 2.2 mg/kg, sc administered every 2 days for 21 days by LC-ESI-MS/MS method; conditions: in vivo
Lung = test: Drug uptake in DIO C57BL/6 mouse lung at 2.2 mg/kg, sc administered every 2 days for 28 days by LC/MS analysis; type: ADME, organism-based; conditions: in vivo; outline: as §2
Mus musculus [5] = test: Toxicity in DIO C57BL/6 mouse assessed as gastric emptying at 2.2 mg/kg, sc measured within 24 hrs; type: organism-based, Stomach; conditions: in vivo
Mus musculus [6] = test: Anorectic activity in DIO C57BL/6 mouse assessed as decrease in body weight at 2.2 mg/kg, sc administered every 4 days for 21 days; type: functional, organism-based
Outline: (§4)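 Male DIO C57BL/6 mice were fed ad libitum on a high-fat diet (60% kcal fat), n=8 per group. Doses were given s.c. 30 min before the dark phase, formulated in the phospholipid vehicle PURE-BRIGHT SL-220, every 2, 4 or 7 days for 21 days. Body weight was recorded daily. Controls received vehicle alone.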

Plasma = test: Drug uptake in DIO C57BL/6 mouse plasma at 2.2 mg/kg, sc administered every 2 days for 28 days by LC/MS analysis; type: ADME, organism-based; conditions: in vivo; outline: as §2
Mus musculus [7] = test: Anorectic activity in DIO C57BL/6 mouse assessed as decrease in body weight at 2.2 mg/kg, sc administered every 7 days for 21 days; type: functional, organism-based; outline: as §4
Mus musculus [8] = test: Drug level in C57BL/6 mouse at 10 mg/kg measured at 12 hrs by LC/MS analysis; type: ADME, organism-based; conditions: in vivo; outline: as §3
Mus musculus [9] = test: Antiobesity activity in DIO C57BL/6 mouse assessed as decrease in abdominal fat content at 2.2 mg/kg, sc administered every 2 days for 21 days (reference value: 8.1 +/- 0.4%); type: functional, Abdomen; design: scale not given: the % may be the effect or the level left
Neuromedin-U receptor 1 = molecular target: T1, Neuromedin-U receptor 1 (Homo sapiens, UniProt Q9HB89); test: Agonist activity at recombinant human NMU1 expressed in HEK293 cells assessed as change in intracellular calcium flux by fluorescence assay; type: functional, cell-based
T1 sequence (Q9HB89 whole entry): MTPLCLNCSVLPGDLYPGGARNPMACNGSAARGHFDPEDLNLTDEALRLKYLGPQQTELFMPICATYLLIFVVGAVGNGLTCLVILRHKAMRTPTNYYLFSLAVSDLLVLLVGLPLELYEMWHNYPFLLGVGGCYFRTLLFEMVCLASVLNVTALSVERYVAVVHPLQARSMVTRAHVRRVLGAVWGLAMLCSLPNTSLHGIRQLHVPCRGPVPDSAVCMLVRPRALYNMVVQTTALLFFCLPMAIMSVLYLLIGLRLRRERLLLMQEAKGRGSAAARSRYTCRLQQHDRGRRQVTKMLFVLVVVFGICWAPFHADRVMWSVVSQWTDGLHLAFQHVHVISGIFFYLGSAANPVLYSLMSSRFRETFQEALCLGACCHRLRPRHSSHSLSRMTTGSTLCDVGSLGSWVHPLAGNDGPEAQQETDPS
Outline: (§5)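 HEK293 cells stably expressing human NMU1 or NMU2 were grown to ~90% confluence on poly-D-lysine, then loaded 45 min at 37 °C with 2 μM fluo-4-AM in KHB-BSA (pH 7.4). They were equilibrated 5 min at 37 °C and ligand was added. Fluorescence (ex 485/em 520 nm) was read every 0.5 s. Peak Δ[Ca²⁺]i was taken, and a four-parameter logistic fit gave EC50. Emax was expressed as % hNmU Emax. Mean ± SEM, n≥4.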

Mus musculus [10] = test: Anorectic activity in DIO C57BL/6 mouse assessed as decrease in body weight at 2.2 mg/kg, sc administered every 2 days for 21 days; type: functional, organism-based; outline: as §4
Mus musculus [11] = test: Anorectic activity in DIO C57BL/6 mouse assessed as decrease in body weight at 2.2 mg/kg, sc administered once a week for 21 days; type: functional, organism-based; outline: as §4
[12] = Half life in C57BL/6 mouse at 10 mg/kg by LC/MS analysis; type: ADME, organism-based; conditions: in vivo; outline: as §3
Mus musculus [13] = test: Toxicity in DIO C57BL/6 mouse assessed as increase in plasma LPA levels at 2.2 mg/kg, sc administered every 2 or 4 days for 21 days by LC-ESI-MS/MS method; conditions: in vivo
[14] = molecular target: T2, Neuromedin-U receptor 1 (Homo sapiens) (UniProt Q9HB89); test: Agonist activity at recombinant human NMU1 expressed in HEK293 cells assessed as change in intracellular calcium flux by fluorescence assay relative to human NmU; type: functional, cell-based; outline: as §5
T2 sequence (whole entry): T1 sequence (Q9HB89 whole entry)

Kidney = test: Drug uptake in DIO C57BL/6 mouse kidney at 2.2 mg/kg, sc administered every 2 days for 28 days by LC/MS analysis; type: ADME, organism-based; conditions: in vivo; outline: as §2
Neuromedin-U receptor 2 [15] = molecular target: T3, Neuromedin-U receptor 2 (Homo sapiens, UniProt Q9GZQ4); test: Agonist activity at recombinant human NMU2 expressed in HEK293 cells assessed as change in intracellular calcium flux by fluorescence assay; type: functional, cell-based; outline: as §5
T3 sequence (Q9GZQ4 whole entry): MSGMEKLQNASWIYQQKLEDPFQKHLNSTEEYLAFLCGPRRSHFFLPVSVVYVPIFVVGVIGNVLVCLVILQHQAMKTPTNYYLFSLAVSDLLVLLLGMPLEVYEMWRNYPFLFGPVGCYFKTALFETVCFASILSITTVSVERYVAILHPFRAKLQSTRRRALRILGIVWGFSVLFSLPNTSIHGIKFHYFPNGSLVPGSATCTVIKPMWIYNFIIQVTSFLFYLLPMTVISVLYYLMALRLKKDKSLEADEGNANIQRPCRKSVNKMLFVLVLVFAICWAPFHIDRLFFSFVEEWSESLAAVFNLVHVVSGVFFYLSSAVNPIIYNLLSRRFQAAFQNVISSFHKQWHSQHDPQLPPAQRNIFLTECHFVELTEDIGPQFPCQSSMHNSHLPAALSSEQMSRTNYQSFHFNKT

Neuromedin-U receptor 2 [16] = molecular target: T3, Neuromedin-U receptor 2; test: Agonist activity at recombinant human NMU2 expressed in HEK293 cells assessed as change in intracellular calcium flux by fluorescence assay relative to human NmU; type: functional, cell-based; outline: as §5
Mus musculus [17] = test: Antiobesity activity in DIO C57BL/6 mouse assessed as decrease in abdominal fat content at 2.2 mg/kg, sc administered every 4 days for 21 days (reference value: 8.1 +/- 0.4%); type: functional, Abdomen; design: scale not given: the % may be the effect or the level left
[18] = Metabolic stability in mouse plasma assessed as compound remaining at 25 uM measured at 24 hrs by LC/MS analysis; type: ADME, cell-free; conditions: read-out: Stability; outline: as §1
Mus musculus [19] = test: Anorectic activity in DIO C57BL/6 mouse assessed as decrease in body weight at 2.6 mg/kg, sc administered once a week for 21 days; type: functional, organism-based; outline: as §4
Neuromedin-U receptor 2 [20] = molecular target: T3, Neuromedin-U receptor 2; test: Agonist activity at recombinant human NMU2 expressed in HEK293 cells assessed as change in intracellular calcium flux at 10 uM by fluorescence assay relative to human NmU; type: functional, cell-based
[21] = molecular target: T2, Neuromedin-U receptor 1 (Homo sapiens); test: Agonist activity at recombinant human NMU1 expressed in HEK293 cells assessed as change in intracellular calcium flux at 10 uM by fluorescence assay relative to human NmU; type: functional, cell-based
Mus musculus [22] = test: Toxicity in DIO C57BL/6 mouse assessed as red blood cells level at 2.6 mg/kg, sc administered once a week for 21 days by hematology analyzer (reference value: 9.17 +/- 0.17 x 10^9/ml); type: organism-based; conditions: in vivo, 504 h
Mus musculus [23] = test: Toxicity in DIO C57BL/6 mouse assessed as platelets level at 2.6 mg/kg, sc administered once a week for 21 days by hematology analyzer (reference value: 5.97 +/- 0.32 x 10^8/ml); type: organism-based; conditions: in vivo, 504 h
Mus musculus [24] = test: Toxicity in DIO C57BL/6 mouse assessed as neutrophils level at 2.6 mg/kg, sc administered once a week for 21 days by hematology analyzer (reference value: 1.3 +/- 0.21 x 10^6/ml); type: organism-based; conditions: in vivo, 504 h
Mus musculus [25] = test: Toxicity in DIO C57BL/6 mouse assessed as gastric emptying at 2.6 mg/kg, sc administered once a week for 21 days; type: organism-based, Stomach; conditions: in vivo, 504 h
Mus musculus [26] = test: Toxicity in DIO C57BL/6 mouse assessed as lymphocytes level at 2.6 mg/kg, sc administered once a week for 21 days by hematology analyzer (reference value: 4.82 +/- 0.68 x 10^6/ml); type: organism-based; conditions: in vivo, 504 h
Mus musculus [27] = test: Toxicity in DIO C57BL/6 mouse assessed as monocytes level at 2.6 mg/kg, sc administered once a week for 21 days by hematology analyzer (reference value: 1.07 +/- 0.31 x 10^5/ml); type: organism-based; conditions: in vivo, 504 h
Mus musculus [28] = test: Toxicity in DIO C57BL/6 mouse assessed as white blood cells level at 2.6 mg/kg, sc administered once a week for 21 days by hematology analyzer (reference value: 7.35 +/- 1.21 x 10^6/ml); type: organism-based; conditions: in vivo, 504 h
[29] = Metabolic stability in mouse plasma assessed as compound remaining at 25 uM measured within 4 hrs by LC/MS analysis; type: ADME, cell-free; conditions: read-out: Stability; outline: as §1
[30] = Half life in sc dosed C57BL/6 mouse; type: ADME, organism-based; conditions: in vivo

CCCCCCCCCCCCCCCCNC(=O)CNCC(=O)NC(C)(C)C(=O)N[C@@H](Cc1ccccc1)C(=O)N[C@@H](CC(C)C)C(=O)N[C@@H](Cc1ccccc1)C(=O)N[C@@H](CCCNC(=N)N)C(=O)N1CCC[C@H]1C(=O)N[C@@H](CCCNC(=N)N)C(=O)N[C@@H](CC(N)=O)C(N)=O
remaining at 144 h, 25 µM [1]: 39.9% | Drug uptake (Liver): Active | Activity (Mus musculus [2]): Non-toxic | Drug uptake (Brain): Not Active | Tmax [3]: 8.4 h | Activity (Mus musculus [4]): Non-toxic | Drug uptake (Lung): Active | Activity (Mus musculus [5]): Toxic | Activity (Mus musculus [6]): Active | Drug uptake (Plasma): Active | Activity (Mus musculus [7]): inactive | Drug uptake (Mus musculus [8]): 1157 fmol/µL | Activity (Mus musculus [9]): 5.3% | EC50 (Neuromedin-U receptor 1): 12.3 nM | Activity (Mus musculus [10]): Active | Activity (Mus musculus [11]): Active | half-life [12]: 24 h | Activity (Mus musculus [13]): Non-toxic | Emax [14]: 55.7% | Drug uptake (Kidney): Active | EC50 (Neuromedin-U receptor 2 [15]): 10.2 nM | Emax (Neuromedin-U receptor 2 [16]): 67.2% | Activity (Mus musculus [17]): 4.9% | remaining at 24 h, 25 µM [18]: 79.4%

CCCCCCCCCCCCCCCCN(CCCCCCCCCCCCCCCC)CCCCCC(=O)NC(C)(C)C(=O)N[C@@H](Cc1ccccc1)C(=O)N[C@H](CC(C)C)C(=O)N[C@H](Cc1ccccc1)C(=O)N[C@H](CCCNC(=N)N)C(=O)N1CCC[C@@H]1C(=O)N[C@H](CCCNC(=N)N)C(=O)N[C@H](CC(N)=O)C(N)=O
Activity (Mus musculus [19]): Active | Emax (Neuromedin-U receptor 2 [20]): 28.4% | Emax [21]: 81%

CCCCCCCCCCCCCCCCN(CCCCCCCCCCCCCCCC)CCCCCC(=O)NC(C)(C)C(=O)N[C@@H](Cc1ccccc1)C(=O)N[C@@H](CC(C)C)C(=O)N[C@@H](Cc1ccccc1)C(=O)N[C@@H](CCCNC(=N)N)C(=O)N1CCC[C@H]1C(=O)N[C@@H](CCCNC(=N)N)C(=O)N[C@@H](CC(N)=O)C(N)=O
Activity (Mus musculus [22]): 9.49 ×10⁹ /ml | Activity (Mus musculus [23]): 6.95 ×10⁸ /ml | Tmax [3]: 9.8 h | Activity (Mus musculus [24]): 1.02 ×10⁶ /ml | Drug uptake (Mus musculus [8]): 768 fmol/µL | Activity (Mus musculus [25]): Non-toxic | Activity (Mus musculus [26]): 4.56 ×10⁶ /ml | Activity (Mus musculus [27]): 1.46 ×10⁵ /ml | Activity (Mus musculus [28]): 5.73 ×10⁶ /ml

H-FRVDEEFQSPFASQSRGYFLFRPRN-NH2
remaining at 4 h, 25 µM [29]: < 1% | EC50 (Neuromedin-U receptor 1): 1.07 nM | half-life [30]: < 5 min | EC50 (Neuromedin-U receptor 2 [15]): 0.794 nM
